M5 ag = human M5 muscarinic receptor agonists, primary screen, CHO-K1 cells, Fluo-8 calcium fluorescence | Muscarinic acetylcholine receptor M5 (Homo sapiens), P08912 | CHO-K1 hM5 cells; 0% DMSO wells, 100% maximal acetylcholine response | actives 0.19% (n = 360,000) | activation, % at 3 µM;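 active = activation above the run's mean over test compounds plus 3 SD, cut at about 23% in these data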;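 note: signal is peak over basal fluorescence ratio across the kinetic read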
Target sequence (P08912 whole entry, looked up): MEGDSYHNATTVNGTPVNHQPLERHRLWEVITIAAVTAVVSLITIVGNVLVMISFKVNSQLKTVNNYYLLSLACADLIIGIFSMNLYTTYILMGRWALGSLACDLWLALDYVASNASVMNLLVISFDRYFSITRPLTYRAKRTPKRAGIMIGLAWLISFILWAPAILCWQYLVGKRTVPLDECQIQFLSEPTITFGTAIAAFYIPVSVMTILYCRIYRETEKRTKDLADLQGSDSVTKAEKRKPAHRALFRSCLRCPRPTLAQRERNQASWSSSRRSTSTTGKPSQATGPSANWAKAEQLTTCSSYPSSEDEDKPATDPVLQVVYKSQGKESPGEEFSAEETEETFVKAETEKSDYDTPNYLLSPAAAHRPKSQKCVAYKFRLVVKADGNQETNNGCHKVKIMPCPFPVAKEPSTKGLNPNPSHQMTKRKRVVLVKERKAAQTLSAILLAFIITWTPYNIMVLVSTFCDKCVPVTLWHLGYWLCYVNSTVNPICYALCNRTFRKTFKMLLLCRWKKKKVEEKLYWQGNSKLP
M1 ag = human M1 muscarinic receptor agonists, primary screen, Fluo-8 calcium fluorescence, CHO-K1 cells, HTS. Muscarinic acetylcholine receptor M1 (Homo sapiens), P11229. CHO-K1 hM1, agonist mode; 0% DMSO, 100% acetylcholine EC100. AID 588814, 2011. activation, % at 3 µM. actives 0.33% (n = 360,000);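 active = activation above the run's mean compound activation plus 3 SD, cut at about 16% in these data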;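 note: peak over basal fluorescence ratio within a 140 s kinetic read after compound addition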
CHRM1 PAM = human M1 muscarinic receptor positive allosteric modulators, primary screen, CHO-K1 cells, Fluo-8 calcium fluorescence, 1536-well | Muscarinic acetylcholine receptor M1 (Homo sapiens), P11229 | activation, % at 3 µM | actives 0.088% (n = 360,000) | CHO-K1 hM1, ACh EC20; 0% = ACh EC20, 100% = maximal ACh; in the data active = activation above about 19%, passing the limit was not always enough
M1 antag = human M1 muscarinic receptor antagonists, primary screen, CHO-K1 cells, Fluo-8 calcium fluorescence, 1536-well. inhibition, % at 3 µM. actives 1.3% (n = 360,000). Muscarinic acetylcholine receptor M1 (Homo sapiens), P11229. AID 588852, 2011. CHO-K1 hM1, ACh EC80 antagonist;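 active = percent inhibition above its own plate's cutoff, namely the mean of that plate's compound wells plus 3 SD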;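 note: peak over basal fluorescence ratio during 140 s after agonist addition; 0% = ACh EC80 plus DMSO and 100% = DMSO alone without agonist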
CHRM5 antagonist = human M5 muscarinic receptor antagonists, primary screen, CHO cells, Fluo-8 calcium fluorescence; CHO-hM5 cells, ACh EC80; inhibition, % at 3 µM; actives 0.59% (n = 360,000);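 active = inhibition above a per-plate cutoff, the mean of that plate's test compounds plus 3 SD, cut at about 27% in these data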;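 note: 0% = acetylcholine EC80 with DMSO and 100% = DMSO without agonist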
CHRM5 PAM = human M5 muscarinic receptor positive allosteric modulators, primary screen, CHO-K1 cells, Fluo-8 calcium fluorescence; CHO-K1 hM5, ACh EC20 PAM; 0% = ACh EC20, 100% = ACh EC100; Muscarinic acetylcholine receptor M5 (Homo sapiens), P08912; actives 0.3% (n = 360,000); activation, % at 3 µM; AID 624038, 2012;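 active = activation above the run cutoff, the mean activation of all test compounds plus 3 SD, cut at about 18% in these data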
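System: CHO-K1 hM5 cells. Reagent: acetylcholine, EC20 level. Compound dosing: single dose, 3 µM nominal final test concentration. Timing: Post-acetylcholine fluorescence recording 140 s. Detection: Fluo-8 calcium fluorescence. Read-out: % activation, ACh-normalized. Benchmarks: ACh EC20 and EC100 wells. Repeats: singlicate, one well per test compound.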
Starred values were filed as active, the others as inactive; . = no result given. Sampled rows, rich in hits. Any-hit rate of the full collection: about 2.2%.

SMILES	M5 ag	M1 ag	CHRM1 PAM	M1 antag	CHRM5 antagonist	CHRM5 PAM
CCOC(=O)C1CCN(C(=O)CN(c2ccc3c(c2)OCCO3)S(C)(=O)=O)CC1	-2	-3	-2	3	5	-9
CN1C(=O)S/C(=C\c2ccc(-n3cncn3)cc2)C1=O	4	-1	7	3	-13	21*
Cc1ccc(Nc2cc(C)nn2-c2nc(C)cc(=O)[nH]2)cc1	-6	-7	14	-15	41*	-2
CCC(=O)NC(Nc1c(C)n(C)n(-c2ccccc2)c1=O)C(Cl)(Cl)Cl (configuration not stated)	-1	-5	9	-12	4	-2
CCCCn1c(=NC(=O)c2ccco2)c(C(=O)OCC)cc2c(=O)n3cccc(C)c3nc21	3	-6	13	-24	-12	22*
Nc1ccc(-c2c3ccc(=O)cc-3oc3cc(O)ccc23)cc1C(=O)O	203*	278*	-38	55*	30*	-21
C(=C\c1ccccc1)/CN1CCN(C(c2cccs2)c2nnnn2C2CCCC2)CC1 (configuration not stated)	-8	-8	-22	-2	31*	-22
CN1C[C@@H]2C(c3ccccc3)C3(c4ccc(C#N)cc4)CC2(C3)[C@H]1c1ccccc1 (some centres not stated)	-4	-10	-4	0	5	2
CN1/C(=C\P(=O)(N(C)C)N(C)C)C(C)(C)c2ccccc21	5	0	2	18	34*	-9
CCNC1=C(Cl)C(=O)c2ccccc2C1=O	-5	-7	4	-1	-1	-8
COc1ccc(CN(C)C(=O)c2ccc(NS(=O)(=O)c3ccc(F)cc3)cc2)c(OC)c1	1	5	3	-2	3	-9
O=C(COc1ccc(-c2ccccc2)cc1)N1CCCC1	0	-9	10	-2	1	-2
Cc1sc2ncnc(NCC(c3ccccc3)N(C)C)c2c1C (configuration not stated)	-7	-11	-31	57*	26	-14
COc1ccc(CNC(=O)c2cnn3c(C(F)F)cc(C)nc23)cc1OC	7	4	5	-7	2	-6
CC(=O)c1ccc(S(=O)(=O)N2CCN(CC(=O)Nc3ccccc3C(=O)NC3CC3)CC2)cc1	2	0	-16	37*	18	-17
O=C(CN(Cc1ccccc1)C(=O)c1csnn1)NCc1ccc2c(c1)OCO2	5	4	12	-6	14	28*
CCC(C(=O)c1ccc2ncccc2c1)c1ccccc1 (configuration not stated)	-6	-10	-27	35*	10	-17
CC(Nc1ncnc2sccc12)c1ccccc1 (configuration not stated)	6	3	-12	25	33*	-12
CCOCCCNC(=O)c1ccc(CS(=O)(=O)Cc2ccc(C)cc2)o1	0	-5	11	-8	0	-2
CCCCNC(=O)c1nc(C2CCN(S(=O)(=O)c3ccc(Cl)cc3)CC2)oc1-c1ccccc1	-3	.	.	.	-14	5
COc1cccc(-c2cnc3c(NC=O)cc(-c4ccncc4)cn23)c1	0	-6	0	-7	0	-6
CC(C)[C@@H]1CN=C(N)N1C[C@@H]1CCCN1C[C@H](C)N1C[C@@H](Cc2ccccc2)N(CCc2ccc(Cl)c(Cl)c2)C1=N	-3	-11	-29	46*	3	-17
NN=C(c1ccccc1)c1ccccc1	5	-4	12	-8	0	5
CC(C)CCN1C(=O)c2cccc3c(N)ccc(c23)C1=O	313*	151*	-23	70*	70*	-32
CC1(C)CC(=O)C=C(c2ccc3[nH]ccc3c2)C1	-1	-5	1	6	7	2
SMILES	M5 ag	M1 ag	CHRM1 PAM	M1 antag	CHRM5 antagonist	CHRM5 PAM
CCOC(=O)c1ccc(NC(=S)NCCc2ccccc2F)cc1	3	0	-20	61*	30*	-34
COc1ccc2nc3ccccc3nc2c1NC(=O)c1ccccc1Cl	0	-5	-1	-5	28*	-14
COC(=O)c1ccc(C(=O)NC2CCSc3ccccc32)cc1 (configuration not stated)	-4	-6	7	-11	-6	2
O=[N+]([O-])c1ccc(CN2CCC(Cc3ccccc3)CC2)cc1	-8	-10	-26	39*	5	-8
Cc1cc(C)[n+](-c2ccc(C(C)C)cc2)c2[nH]c(=O)[nH]c(=O)c12	-7	-10	-22	55*	-1	-9
O=C1NC(=O)C2(N1)c1ccccc1-c1ccccc12	0	-1	6	-5	9	4
O=C(/C=C/c1ccc2c(c1)OCCO2)c1ccccc1	2	1	14	-22	-13	24*
COc1ccc(S(=O)(=O)N2CCC(N3CCCC3)CC2)cc1	-6	-7	-9	20	1	2
Cc1ccc(S(=O)(=O)N2[C@@H](CO)CO[C@H]2CC(=O)OCc2ccccc2)cc1	4	.	.	.	-14	3
CCCCOc1ccc(C(=O)NCC2(c3ccc(OC)cc3)CCOCC2)cc1	-7	-8	8	-10	10	-4
CCCCCCn1cc(C(=O)O)c(=O)c2ccccc21	-5	32*	-2	-4	-5	-6
CC(C)C(C)N(Cc1ccc(C(=O)O)cc1)C(=O)c1ccc2ccccc2n1 (configuration not stated)	0	-3	1	5	0	5
O=C1C(=O)N(C2CCS(=O)(=O)C2)C(c2cccc(O)c2)/C1=C(/O)c1ccc(Cl)cc1 (configuration not stated)	-2	-1	5	13	13	-2
O=C(Nc1c[nH]c(=O)[nH]c1=O)c1cccc(F)c1	-3	10	16	-1	13	-4

High-throughput results as filed in PubChem.
